Compounds with a hit are over-represented: about 5.1% of the library has one in this group of screens.
BAP1 block: human BAP1 deubiquitinase inhibition; Q92560; recombinant BAP1, Ub-AMC hydrolysis fluorescence kinetic; hits give low values; calls only at 20 µM; 72,000 tested, 0.48% active; AID 436;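 active = activity remaining at or below 50% of control, provided the compound also passes the data quality filters; inactive = the rest, including low values that fail the filters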;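 note: 100% = DMSO wells rate and 0% = substrate alone blank rate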
Target sequence (Q92560 whole entry, looked up): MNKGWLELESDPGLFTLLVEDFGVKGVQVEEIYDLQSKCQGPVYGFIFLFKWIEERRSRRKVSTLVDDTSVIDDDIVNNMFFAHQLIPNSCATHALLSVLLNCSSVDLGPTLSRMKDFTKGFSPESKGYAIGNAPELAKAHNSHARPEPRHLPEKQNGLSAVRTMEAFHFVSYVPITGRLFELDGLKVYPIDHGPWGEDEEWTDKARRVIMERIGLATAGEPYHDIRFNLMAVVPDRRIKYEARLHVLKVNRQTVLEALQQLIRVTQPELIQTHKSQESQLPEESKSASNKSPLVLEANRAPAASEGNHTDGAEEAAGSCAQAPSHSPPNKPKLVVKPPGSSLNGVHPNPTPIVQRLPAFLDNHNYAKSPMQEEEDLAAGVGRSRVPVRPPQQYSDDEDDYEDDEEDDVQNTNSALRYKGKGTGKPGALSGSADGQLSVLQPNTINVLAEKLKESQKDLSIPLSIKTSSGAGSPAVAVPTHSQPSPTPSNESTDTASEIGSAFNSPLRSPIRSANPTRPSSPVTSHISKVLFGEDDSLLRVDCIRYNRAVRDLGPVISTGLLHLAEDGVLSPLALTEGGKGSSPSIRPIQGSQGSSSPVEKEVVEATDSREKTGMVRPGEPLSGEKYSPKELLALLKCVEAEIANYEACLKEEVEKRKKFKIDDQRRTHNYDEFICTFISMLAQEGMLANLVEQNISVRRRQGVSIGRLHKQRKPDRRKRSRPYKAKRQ
ERa SRC1 pot: enhances coactivator binding to human estrogen receptor alpha. P03372. TR-FRET ERalpha-LBD/SRC-Cy5 coactivator binding, 2 h; 100 = basal binding, no effect. coactivator binding (% of control), % at 25.6 µM. 86,000 tested, 1.3% active. AID 639; in the data active = activity above about 200%;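 note: binding measured in presence of low estradiol as agonist stimulus; 0% = peptide alone without receptor and 100% = receptor with peptide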
SF1 activator: activators of human nuclear receptor SF-1 | Q13285 | CHO-K1 Gal4-SF-1 LBD luciferase reporter; % increase over DMSO SF-1-specific signal | activation, % at 10 µM | 65,000 tested, 1.9% active;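 active = activation above the mean activation of all tested compounds plus 3 SD, cut at about 50% in these data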
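Test system: CHO-K1 cells with Gal4–hSF-1 LBD chimera plus Gal4-driven luciferase; Input: 4,000 cells/well; Compound: 10 µM only; Times: 20 h compound treatment, 37 °C; Measured by: steady-glow luciferase luminescence, read after 15 min reagent incubation; Measure: percent activation versus DMSO; Control set: DMSO and mock-transfected background; Replicates: one test per compound.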
ERb SRC1 inh: ER-beta (human) coactivator binding inhibition. Q92731. TR-FRET ER-beta LBD / SRC1-Cy5 peptide binding; receptor agonist-loaded with 1 µM estradiol. inhibition, % at 25.6 µM. 86,000 tested, 1.3% active. AID 633;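 active = compounds whose percent inhibition of the receptor-coactivator binding signal exceeds about 50% in the single-dose screen, limit read from the data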;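 note: 0% = receptor plus peptide wells without compound and 100% = peptide-only wells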
ERa coact inh: ER-alpha (human) coactivator binding inhibition | P03372 | TR-FRET ER-alpha LBD / SRC-1 peptide, estradiol-bound | inhibition, % at 25.6 µM | 86,000 tested, 1.7% active; in the data active = inhibition above about 50%;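 note: 0% = receptor plus peptide control and 100% = peptide only without receptor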
RORA act: RORA (human) activation; P35398; AID 560; CHO-K1 Gal4-RORA LBD luciferase reporter, luminescence; percent increase over mock-subtracted basal signal; activation, % at 10 µM; 65,000 tested, 1.5% active;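 active = activation above the mean of all tested compounds plus 3 SD, cut at about 49% in these data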;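 note: 0% = DMSO-treated RORA cells and 100% = added signal equal to DMSO minus mock-transfected cells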
An asterisk follows results filed as active; i = inactive; · = no result shown; ! = not confirmed by another sample; [ ] = dose if it differs, or a comment.

SMILES	BAP1 block	ERa SRC1 pot	SF1 activator	ERb SRC1 inh	ERa coact inh	RORA act
CN(C)c1ccc(NC(=O)CCCc2ccccc2)cc1	i	116	40	-10	-69	50*
Cc1noc(C)c1CSCC(=O)OCC(=O)Nc1sccc1C#N	i	54	16	54*	55*[fluorescence artefact?]	-10
O=C(O)CCn1ccnc1-c1ccccc1	i	475*	2	-1	-10	-8
Cc1ccc2cccc(S(=O)(=O)Nc3ccc4c(c3)OCO4)c2n1	i	25	-2	75*[fluorescence artefact?]	83*[fluorescence artefact?]	-25
CCn1c(C(O)(c2ccccc2)c2ccc(C)cc2)nc2ccccc21 (configuration not stated)	i	·	·	·	·	·
CCCCCOC(=O)C1=C(C)NC2=C(C(=O)CC(C)(C)C2)C1c1ccccc1I (configuration not stated)	i	·	·	·	·	·
CCOC(=O)c1[nH]c(C)c(C(=O)Nc2cc(Cl)ccc2C)c1C	i	100	-9	-2	4	-4
O=C(Nc1ccc2c(c1)OCO2)c1cncc(Br)c1	i	·	53*	·	·	14
Cc1ccc(C(=O)Nc2ccc3c(c2)ncn3C)cc1	i	97	38	-7	-20	52*
CNc1nnc(Cl)c2ccccc12	i	·	·	·	·	·
O=C(Nc1ccc2nn(-c3ccccc3)nc2c1)c1ccco1	·	142	·	5	15	·
O=C(c1ccco1)c1nc2c(n1O)CCCCC2	·	89	·	22	14	·
Cc1cccc(NC(=O)CSc2nc3ccccc3c3nc(CCc4c(C)n[nH]c4C)nn23)c1	·	31	·	45	67*[fluorescence artefact?]	·
O=C(CSc1nc2c(c(C(F)(F)F)n1)CCc1ccccc1-2)NCc1ccc(F)cc1	·	229*	·	17	4	·
O=C(O)CC(Cn1[nH]nnc1=S)c1ccccc1 (configuration not stated)	·	108	·	52*	-9	·
O=C(Nc1ccccc1)c1ccc2nc(-c3ccco3)c(-c3ccco3)nc2c1	·	35	4	88*[fluorescence artefact?]	90*[fluorescence artefact?]	-21
O=C(CCC(=O)Nc1nnc(C2CCCCC2)s1)NCC1CCCO1 (configuration not stated)	·	203*[fluorescence artefact?]	·	61*	63*	·
CCc1ccccc1NS(=O)(=O)c1ccc(SC)cc1	i	36	-7	3	66*[fluorescence artefact?]	-10
Cc1ccc(C(=O)O)cc1-c1ccc(/C=C2/NC(=O)N(c3ccccc3)C2=O)o1	·	11	·	81*[fluorescence artefact?]	80*[fluorescence artefact?]	·
Cc1cccc2[nH]c3c(=O)n(CCN4CCNCC4)cnc3c12	·	114	-4	-3	-11	0
Cc1nccn1CCC(N)=O	i	·	·	·	·	·
Cc1cccc(-c2nnc(NC(=O)C(F)(F)F)s2)c1	i	·	·	·	·	·
COC(=O)C1=C(N)Oc2cc(C)n(CC3CCCO3)c(=O)c2C1c1ccccc1OC (configuration not stated)	i	120	-3	0	-3	-6
CCc1ccccc1NC(=O)c1cc2ncc(Br)cn2n1	·	81	·	54*	60*[fluorescence artefact?]	·
CC1CCCCC1NC(=O)CSc1nc2ccccc2c(=O)n1Cc1ccco1 (configuration not stated)	i	131	-14	11	27	-17
SMILES	BAP1 block	ERa SRC1 pot	SF1 activator	ERb SRC1 inh	ERa coact inh	RORA act
O=C1NC(=S)SC1=C1CCCC1	·	39	·	56*	46	·
N#C/C(=C\c1ccc(O)c(O)c1)C(=O)NCCCNC(=O)/C(C#N)=C/c1ccc(O)c(O)c1	i	·	·	·	·	·
COC(=O)CCC(=O)COc1ccccc1C#N	i	96	-5	-22	-40	-20
Cc1ccc(C(C)(C)C)c(OCC(=O)Nc2ccc(C(=O)O)cc2)c1	i	·	·	·	·	·
COC(=O)C1CCN(C(=O)COc2cc3sc(C)nc3c3sccc23)CC1	i	111	-10	-4	2	-10
O=c1c(-c2ccc(F)cc2)coc2c3c(ccc12)OCCO3	i	82	63*	6	9	14
CCn1c(Cn2nnc(-c3ccccc3)n2)nnc1SCC(=O)Nc1ccc(C(C)=O)cc1	i	94	-2	10	32	60*
O=C(NCc1cccs1)c1cc2c(s1)-c1ccccc1OC2	i	95	36	10	26	53*
COc1cc(C(c2sc3nc(C)nn3c2O)N2CCOCC2)cc(OC)c1OC (configuration not stated)	i	·	4	·	·	4
COc1ccccc1OCc1nnc(SCCN2CCOCC2)o1	i	148	0	-7	-6	-2
O=C(Nc1nccs1)c1ccc(COc2ccc(Cl)cc2)o1	i	109	29	0	-10	5
CN(/N=C/c1c[nH]c2ccccc12)c1cnn(-c2ccc(F)c(Cl)c2)c(=O)c1Cl	·	95	·	-3	-1	·
CCOC(=O)c1cnn(-c2ncnc3sc4c(c23)CCC4)c1N	i	112	-4	12	5	5
CCOCCOC(=O)C1=C(C)N(C)C(=O)NC1c1ccc(Cl)cc1 (configuration not stated)	i	·	·	·	·	·
CCOC(=O)c1c(NC(=O)c2ccc([N+](=O)[O-])cc2Cl)sc2c1CCC(CC)C2 (configuration not stated)	i	·	·	·	·	·
CC1CCN(S(=O)(=O)c2ccc(NC(=O)Cc3ccccc3)cc2)CC1	·	118	·	-2	6	·
Cc1ccc(C(=O)Nc2ccc(C)cc2Br)cc1	i	·	·	·	·	·
COc1cccc(NC2SC(=O)N(c3ccccc3)C2=O)c1 (configuration not stated)	i	204*	32	-2	-16	28
O=C(c1ccccc1)N1CCN(Cc2ccccn2)CC1	i	·	·	·	·	·
O=C(NCCc1ccccc1)c1cc2ncc(Br)cn2n1	i	41	6	77*[fluorescence artefact?]	77*[fluorescence artefact?]	2
Cc1ccc(N(CC2=NCCN2)c2cccc(O)c2)cc1	i	94	2	70*!	-4	-12
CCc1cccc(NC(=O)Nc2cccs2)c1	i	96	32	7	12	63*
CCOC(=O)CC(=O)CSc1nnc2c(n1)[nH]c1ccccc12	i	106	53*	4	2	45
CCN(CC)S(=O)(=O)c1ccc(C(=O)Nc2nc3c(cc4c5c(cccc53)CC4)s2)cc1	i	·	·	·	·	·
COc1c(C)cccc1C(=O)Nc1ccc(CN2CCOCC2)cc1	i	113	62*	-7	-11	37
SMILES	BAP1 block	ERa SRC1 pot	SF1 activator	ERb SRC1 inh	ERa coact inh	RORA act
O=[N+]([O-])c1cccc2c1nnn2C(CO)OCCO (configuration not stated)	i	·	·	·	·	·
Cc1ccc(C2CC(C(F)(F)F)n3nc(C(N)=O)cc3N2)cc1 (configuration not stated)	i	·	·	·	·	·
Cc1ccc2cc(C#N)c(N3CCCN(S(=O)(=O)c4ccccc4)CC3)nc2c1C	·	363*[fluorescence artefact?]	·	55*[fluorescence artefact?]	39	·
Cc1cccc(Nc2nn3c(=O)c4ccccc4nc3s2)c1	·	221*[fluorescence artefact?]	28	58*[fluorescence artefact?]	66*[fluorescence artefact?]	16
COC(=O)c1ccccc1NC(=O)c1cc(-c2cccs2)on1	i	251*[fluorescence artefact?]	-7	49	-2	2
CCSc1nnc(NC(=O)c2cccnc2)s1	i	154	13	-5	-6	41
O=C(Nc1ccc(Nc2ccccc2)cc1)c1ccco1	i	57	87*	29	17	60*
